Source: ChEMBL document CHEMBL1140119, “Heteroarylnitrones as drugs for neurodegenerative diseases: synthesis, neuroprotective properties, and free radical scavenger properties” (J Med Chem, 2008)
Calls of active or inactive are those of the source. The rule behind the calls is not given here.

Legend:
[1] = tested on: SH-SY5Y; assay: Neuroprotective activity against human SH-SY5Y cells assessed as inhibition of H2O2-induced cellular damage at 10 uM after 24 hrs relative to control; assay type: functional; design: scale not given: the % may be the effect or the level left
Procedure, shortened: (§1)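 SH-SY5Y cells (passages 3-16, MEM with 10% FBS, 37 °C, 5% CO2) seeded at 10^4 cells/well. Pretreated with compound at 10 µM for 1 h, then 100 µM H2O2 for 24 h; NAC 5 mM as positive control. Viability from LDH released into the medium. Difference relative to H2O2-only cells, normalized; neuroprotection computed from basal values. Triplicate, mean ± SD.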

[2] = tested on: SH-SY5Y; assay: Neuroprotective activity against human SH-SY5Y cells assessed as inhibition of H2O2-induced cellular damage at 10 uM dosed 1 hr prior to H2O2 challenge after 24 hrs relative to control; assay type: functional; design: scale not given: the % may be the effect or the level left; procedure, shortened: as §1
[3] = tested on: J774; assay: Cytotoxicity against mouse J774 cells after 48 hrs by MTT assay; assay type: cell-based; settings: J774, 48 h
Procedure, shortened: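 J774 murine macrophages seeded at 1 × 10^5 cells/well and left 48 h at 37 °C in 5% CO2 to attach. Exposed to compounds at 50-500 µM for 48 h. MTT 0.2 mg/mL final for 3 h, formazan dissolved in DMSO, absorbance at 560 nm. IC50 is the concentration reducing control absorbance by 50%, averaged over two experiments.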

[4] = Antioxidant activity assessed as peroxyl free radical scavenging activity by ORAC-fluorescence assay relative to alpha-phenyl-N-tert-butylnitrone; assay type: functional
Procedure, shortened: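 Peroxyl scavenging by fluorescein ORAC at 60 °C in 75 mM phosphate buffer pH 7.4. Compounds at 10-1000 µM final with fluorescein 70 nM final; 30 s preincubation, then AAPH 12 mM final. Fluorescence (ex 490/em 515) read every minute for 12 min. Net AUC versus blank regressed on concentration and expressed as µmol PBN equivalents per µmol sample. Duplicates, at least three independent assays.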

[5] = tested on: Radical scavenging activity; assay: Antioxidant activity assessed as reduction of DPPH radical scavenging activity at 0.1 mM; assay type: functional; design: scale not given: the % may be the effect or the level left
Procedure, shortened: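 DPPH reduction in ethanol. Test compound and DPPH both 0.1 mM final, preincubated 5 min at 37 °C, absorbance read at 520 nm. Reduction percentage = 100[(A0 − Ac)/A0], with A0 the untreated DPPH absorbance.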

[6] = tested on: J774; assay: Cytotoxicity against mouse J774 cells at 10 uM after 48 hrs by MTT assay; assay type: cell-based; settings: j774, 48 h
[7] = species on record: Homo sapiens; assay: Neuroprotective activity against oxidative stress-induced cell death in human neuroblastoma cells; assay type: functional, cell-based
[8] = tested on: SH-SY5Y; assay: Neuroprotective activity against human SH-SY5Y cells assessed as inhibition of H2O2-induced cellular damage at 1 uM dosed 1 hr prior to H2O2 challenge after 24 hrs relative to control; assay type: functional; design: scale not given: the % may be the effect or the level left
Procedure, shortened: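 SH-SY5Y neuroblastoma cells given compound at 1 µM 1 h before a 100 µM H2O2 challenge and then incubated 24 h. Viability measured as LDH activity and compared with H2O2-only cells; NAC 5 mM used as positive control. Three independent experiments, mean ± SD.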

[9] = Permeability across porcine brain lipid coated polyvinylidene fluoride membrane by PAMPA; assay type: ADME; settings: pig, read-out: permeability
Procedure, shortened: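 PAMPA-BBB assay. Filter of the donor plate (PVDF, 0.45 µm) coated with porcine brain lipid in dodecane (20 mg/mL). Compounds at 1 mg/mL in PBS/ethanol (9:1), filtered, placed in donor wells; acceptor wells held PBS/ethanol (9:1). Sandwich left 120 min at 25 °C, acceptor concentration measured by UV. Four wells per sample, at least three runs, mean ± SD.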

[10] = tested on: Radical scavenging activity; assay: Antioxidant activity assessed as reduction of DPPH radical scavenging activity at 10 mM; assay type: functional; design: scale not given: the % may be the effect or the level left

Papp [9] [×10⁻⁶ cm/s]	Compound	Activity [1] [%]	Activity [2] [%]	IC50 [3] [µM]	PBN equivalents [4]	Activity [5] [%]	Activity [6]	Activity [7]	Activity [8] [%]	Activity [10] [%]
	CC(C)(C)/[N+]([O-])=C/c1nsc(-c2ccccc2)n1	20	36	> 400	2	41	Non-toxic			
	CC(C)(C)/[N+]([O-])=C/c1c(-c2ccccc2)no[n+]1[O-]	0		100	6	0	Non-toxic	inactive		
4.5	CC(C)(C)c1cc(-c2nsc(/C=[N+](\[O-])C(C)(C)C)n2)cc(C(C)(C)C)c1O	25.2	46	> 400	6	40	Non-toxic		20	
	Cc1c(/C=[N+](\[O-])C(C)(C)C)no[n+]1[O-]	23	42	> 400	2.5	8	Non-toxic			
	[O-]/[N+](=C\c1nc(-c2ccccc2)ns1)C1CCCCC1	23.6	43	100	4.6	11	Non-toxic			
	Cc1nnsc1/C=[N+](\[O-])C(C)(C)C	0		> 400		0	Non-toxic	inactive		
	CCOC(=O)c1snnc1/C=[N+](\[O-])C(C)(C)C	0		> 400		0	Non-toxic	inactive		
	CC(C)(C)/[N+]([O-])=C/c1ccc2no[n+]([O-])c2c1	13.4	24	150	16.5	17	Non-toxic			
	CC(C)(C)/[N+]([O-])=C/c1ccccc1	20.6	37	> 400	1	0				20
	CC(C)(C)/[N+]([O-])=C/c1nc(-c2ccc(Cl)cc2)ns1	19.1	34	200	1.5	0	Non-toxic			
	[O-]/[N+](=C\c1nc(-c2ccccc2)ns1)Cc1ccccc1	18.1	33	240	3.5	0	Non-toxic			
	CC(C)(C)/[N+]([O-])=C/c1nc(-c2ccccc2)ns1	20.7	38	> 400	5.5	0	Non-toxic			
12.5	COc1ccc(-c2nsc(/C=[N+](\[O-])C(C)(C)C)n2)cc1	25	46	> 400	7	10	Non-toxic			
